Screening data as filed in PubChem.
VIM-2 inhibitor – VIM-2 metallo-beta-lactamase inhibitors, primary screen, biochemical, epi-absorbance readout, Pseudomonas aeruginosa enzyme. purified VIM-2, nitrocefin hydrolysis, epi-absorbance fluorescence. inhibition, % at 5.6 µM. actives 0.89% (n = 290,000);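 active means inhibition above the mean of all tested compounds plus 3 SD, cutoff set per screening run, cut at about 7.5% in these data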;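 further: red hydrolysis product quenches plate fluorescence so inhibitors raise well fluorescence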
PABP1 MLLE inh – inhibitors of PABP1 MLLE–PAM2 peptide binding, primary screen, biochemical, fluorescence polarization, FITC-PAM2, GST-MLLE. Polyadenylate-binding protein 1 (Homo sapiens), P11940. inhibition, % at 20 µM. actives 0.36% (n = 360,000). AID 588489, 2011; in the data active means inhibition above about 35%, passing the limit was not always enough
Target sequence (P11940 whole entry, looked up): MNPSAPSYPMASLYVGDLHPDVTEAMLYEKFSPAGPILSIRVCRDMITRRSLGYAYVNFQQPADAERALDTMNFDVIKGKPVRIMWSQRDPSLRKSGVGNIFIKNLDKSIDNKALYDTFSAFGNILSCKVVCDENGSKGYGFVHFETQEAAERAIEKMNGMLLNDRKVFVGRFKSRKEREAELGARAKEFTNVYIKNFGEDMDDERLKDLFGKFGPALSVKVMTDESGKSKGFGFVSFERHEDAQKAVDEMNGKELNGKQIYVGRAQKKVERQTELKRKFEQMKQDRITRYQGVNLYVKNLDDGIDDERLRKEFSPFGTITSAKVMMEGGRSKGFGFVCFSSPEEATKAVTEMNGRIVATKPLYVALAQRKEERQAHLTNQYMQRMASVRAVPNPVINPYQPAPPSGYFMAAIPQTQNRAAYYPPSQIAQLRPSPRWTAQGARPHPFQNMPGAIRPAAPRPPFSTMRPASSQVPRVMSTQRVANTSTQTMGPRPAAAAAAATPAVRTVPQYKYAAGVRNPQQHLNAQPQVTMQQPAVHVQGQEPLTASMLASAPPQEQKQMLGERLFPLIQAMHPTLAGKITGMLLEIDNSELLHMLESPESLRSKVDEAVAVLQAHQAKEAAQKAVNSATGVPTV
IMP-1 inhibitor – IMP-1 metallo-beta-lactamase inhibitors, primary screen, biochemical, epi-absorbance readout, Pseudomonas aeruginosa enzyme; purified IMP-1, nitrocefin hydrolysis, epi-absorbance fluorescence; metallo-beta-lactamase IMP-1 (Pseudomonas aeruginosa); inhibition, % at 5.6 µM; actives 0.45% (n = 290,000); AID 1556, 2009;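 active means inhibition above the mean plus 3 SD of all compounds in the same screening run, cut at about 4.5% in these data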
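Material – recombinant IMP-1 enzyme, purified · Amount – IMP-1 0.2 nM before substrate addition · Medium – HEPES buffer pH 7.1 with ZnSO4 and Brij 35 · Timing – 25 °C, 15 min preincubation, 25 min reaction · Measured by – plate fluorescence quenching by hydrolysis product, ex 480/em 530 nm · Read-out – percent enzyme inhibition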
PABP FP inh – PABP poly(A) RNA binding inhibitors, primary screen, biochemical, fluorescence polarization, uHTS; Polyadenylate-binding protein 1 (Homo sapiens), P11940; calls only at 35 µM; actives 1% (n = 290,000); AID 2014, 2009;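 further: calls also rest on retests at 20 µM and on dose response follow-up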
eIF4H inh – human eIF4H binding inhibitors, primary screen, translation initiation inhibitor project, biochemical, uHTS, fluorescence polarization. eIF4H fluorescence polarization binding assay. inhibition, % at 35 µM. actives 0.94% (n = 290,000);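 further: calls also rest on retests at 20 µM and on dose response follow-up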
Numbers stand for hits; 0 = inactive; ? = inconclusive; - = no result given; + = active, no number. Shown are actives, neighbours in structure and some others; about 2.2% of the full set was active somewhere. Unless noted, how the calls were made is not given here.

SMILES	VIM-2 inhibitor	PABP1 MLLE inh	IMP-1 inhibitor	PABP FP inh	eIF4H inh
Cn1nnc(NC(=S)NC(=O)c2ccc3ccccc3c2)n1	-	49	-	-	-
CSCCC(c1nnnn1C(C)(C)C)N1CCN(C/C=C/c2ccccc2)CC1 (stereo unspecified)	-	0	-	-	-
CC(C)(C)OC(=O)N[C@@H](Cc1ccccc1)C(=O)N1CCC(C(=O)NCC(=O)O)CC1	0	0	0	0	0
CC(=O)c1cccc(Nc2c3c(nc4ccccc24)CCC3)c1	10	0	0	0	0
Cc1ccc(/C=C2\SC(N3CCCC3)=NC2=O)cc1	0	-	0	0	0
CCCc1[nH][nH]c(=O)c1C(c1ccccc1)C(C#N)C#N (stereo unspecified)	9.1	0	0	0	0
CCOC(=O)CCCCCC(=O)Nc1ccc2c(c1)C(=O)N([C@@H](C)CO)C[C@H](C)[C@H](CN(C)C(=O)NC(C)C)OCCCC[C@H](C)O2	-	0	-	-	-
O=C(CSc1nnnn1-c1ccccc1)NC(=O)Nc1ccc2c(c1)OCCO2	0	0	5.6	0	0
O=[N+]([O-])c1cc(Br)c(O)c(/C=N/Nc2nnnn2-c2cccc3ccccc23)c1	0	0	4.8	0	0
COc1cccc2c(=O)n(CC(=O)Nc3ccccc3F)ccc12	0	0	0	+	?
CCOC(=O)C1CCN(C2=NC(=O)/C(=C/c3ccc(OC)c(OC)c3)S2)CC1	0	0	0	0	0
CCN1C(=O)N[C@@H](c2cccs2)C(C(C)=O)=C1C	-	0	-	0	0
Cc1cc(NCCN2CCOCC2)c2ccc3ccccc3c2n1	8.8	0	0	0	0
CCCOC(=O)c1c(NC(=O)C2CCCO2)sc(C(=O)OC)c1C (stereo unspecified)	0	45	0	0	0
Cc1nc(NCc2cccnc2)c2c3c(sc2n1)CC(C)CC3 (stereo unspecified)	9.9	0	0	0	0
Cc1c(OC(C)C(=O)O)ccc2c3c(c(=O)oc12)CCCC3 (stereo unspecified)	0	0	0	0	0
COC(=O)c1cccc(Nc2c3c(nc4ccccc24)CCC3)c1	8.1	0	0	0	0
CCOc1ccc(N2C(=O)CSC2=S)cc1	0	0	0	0	0
C[C@H](C(=O)O)c1cccc(C(=O)c2ccccc2)c1	-	0	-	-	-
O=C(O)CCn1c(CO)nc2ccccc21	0	0	0	0	0
CC(C)N(Cc1ccccc1)C(=O)CN1C(=O)NC2(CCOc3ccccc32)C1=O (stereo unspecified)	-	0	-	-	-
COc1cccc(CNC(=O)c2cc3c(C)nc4ccccc4c3o2)c1	0	0	0	0	0
CCOC(=O)N1CCN(c2cc(NCCC(=O)O)c3c4c(onc24)-c2ccccc2C3=O)CC1	0	0	0	+	86
N#Cc1c(-c2ccccc2Cl)noc1/C=C/Nc1ccc(C(=O)O)cc1	0	0	0	+	52
COc1ccc(CSc2nnc3[nH]c(=O)cc(N)n23)cc1	0	0	0	0	0
SMILES	VIM-2 inhibitor	PABP1 MLLE inh	IMP-1 inhibitor	PABP FP inh	eIF4H inh
CCCCn1c(NC(=O)c2ccc(Br)o2)c(S(=O)(=O)c2ccccc2)c2nc3ccccc3nc21	0	0	0	+	56
CCC1S/C(=C(\C#N)C(=O)NCc2ccco2)N(c2ccc(Br)cc2)C1=O (stereo unspecified)	0	0	0	+	73
O=C(O)c1cccc(S(=O)(=O)Nc2ccc(-c3ccccc3)cc2)c1	-	0	-	-	-
CC(=O)NC(Cc1ccccc1)C(=O)OCC(=O)c1ccc(Cl)cc1 (stereo unspecified)	0	0	0	+	+
COc1ccccc1N(CC(=O)NCc1ccco1)S(=O)(=O)c1ccc(C)cc1	0	0	0	+	87
CCCC(=Nc1ccc(N)cc1)C1=C(O)C(C(=O)OC)C(C)(C)CC1=O (stereo unspecified)	0	0	0	+	57
O=C(CCCN1C(=O)/C(=C/c2ccccc2Cl)SC1=S)NCCCN1CCOCC1	0	41	0	0	0
O=C(Cn1cnc2c(cnn2-c2ccc(Cl)cc2)c1=O)NC1CCCCC1	0	0	5.4	0	0
C=CCNC(=S)NS(=O)(=O)c1cccs1	0	44	0	0	0
CC1=CC(=C2C(=O)c3ccccc3C2=O)C=C(C)N1C	0	0	0	0	0
Cc1ccc(N2C(=O)[C@@H]3[C@H](C2=O)C2c4ccccc4C=CN2[C@@H]3C(=O)c2ccco2)cc1 (stereo partly specified)	0	37	0	0	0
COc1ccc(-c2cc(=O)oc3cc(OC(C)C(=O)NC(Cc4c[nH]c5ccc(O)cc45)C(=O)O)ccc23)cc1 (stereo unspecified)	0	0	0	0	0
Oc1ccc(C(=S)N2CCCCCC2)cc1	0	37	0	0	0
O=C1C=CC(=O)N1c1ccccc1N1C(=O)C=CC1=O	-	44	-	-	-
CC1S/C(=C(\C#N)C(=O)NCc2ccco2)N(c2ccc(F)cc2)C1=O (stereo unspecified)	0	0	0	+	110
CCC(=O)Nc1ccc(C(=O)NNC(=O)c2ccc(C)cc2)cc1	0	0	0	0	0
C[C@@H]1COC(=O)[C@@H](CC(=O)OC(C)(C)C)C/C=C\C[C@@H](CC(=O)NCCO)C(=O)N1	-	0	-	-	-
CC(=O)Nc1cc2c(cc1Br)-c1ccccc1C2	-	0	-	-	-
Cc1c(NC(=S)NC(=O)CSc2ccc(Cl)cc2)cccc1C(=O)O	0	41	0	0	0
COc1cc(/C=N/NC(=O)c2ccncc2)ccc1OC(=O)c1cccc(F)c1	0	0	0	0	0
COc1ccc(-c2cc(-c3cc(F)ccc3O)[nH]n2)cc1OC	0	0	5.2	0	0
COc1ccc(NC(=O)c2ccccc2)c([N+](=O)[O-])c1	0	0	0	+	?
Cn1c2ccc(Cl)cc2c2nc3ccccc3nc21	0	0	0	0	0
CN1N=C(N)c2cn(C3OC(COP(=O)(O)O)C(O)C3O)c3ncnc1c23 (stereo unspecified)	-	51	-	-	-
S=c1[nH]nc(-c2ccc(Br)cc2)n1-c1ccc2c(c1)OCCO2	0	0	0	0	0
